Calls of active or inactive are those of the source. No cut-off for these calls is given here.
Tests used:
Anthrax toxin receptor 2 = Anthrax toxin receptor 2 (Homo sapiens, UniProt P58335, C175A/R40C); test: Inhibition of CMG2 (40 to 217) C175A and R40C double mutant (unknown origin) interaction to full length PA E733C mutant expressed in Escherichia coli by FRET assay
[1] = Cmax in C57BL/6J mouse at 20 mg/kg, ip after 6 to 24 hrs; assay type: ADME, organism-based; parameters: dose 20 mg/kg, route intraperitoneal; settings: in vivo
Mus musculus [2] = test: Toxicity in C57BL/6J mouse assessed as hunched posture at 20 mg/kg, po or 10 mg/kg, ip measured on day 5; assay type: organism-based; settings: in vivo
[3] = Cytostatic toxicity against HMVEC at 1 to 30 uM after 24 to 72 hrs by fluorescence assay; settings: human
In short: (§1)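 HMVEC-d (EGM-2, before passage 7) seeded at 2000 cells/well, medium swapped after attachment for EGM-2 ± compound; grown 1 or 3 days, then quantified by Cyquant fluorescence. Fold-proliferation = experimental readout / day-0 ethanol-fixed wells; normalized to untreated wells. Four independent experiments, n=4 wells each; t-test with Bonferroni correction.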

Mus musculus [4] = test: Toxicity in C57BL/6J mouse assessed as behavioral abnormalities at 20 mg/kg, po or 10 mg/kg, ip measured on day 5; assay type: organism-based; settings: in vivo
Mus musculus [5] = test: Antiangiogenic activity in C57BL/6J mouse assessed as bFGF-induced angiogenesis at 20 mg/kg, po or 10 mg/kg, ip measured on day 5 by corneal micropocket assay; assay type: functional, organism-based; settings: Cornea
In short: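 bFGF pellet (80 ng) implanted in cornea; groups of five mice dosed daily from implantation day, either 20 mg/kg by oral gavage in 5% ethanol or 10 mg/kg/day IP in 2.5% DMSO/5% Cremaphor EL/5% Tween-80/7.5% N-methyl-2-pyrrolidone/0.9% NaCl; vehicle-only controls. Vascular response area measured by slit lamp on postoperative day 5, typically 10 eyes per group.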

Mus musculus [6] = test: Toxicity in C57BL/6J mouse assessed as weight loss at 20 mg/kg, po or 10 mg/kg, ip measured on day 5; assay type: organism-based; settings: in vivo
[7] = Cytotoxicity against HMVEC at 1 to 30 uM after 24 to 72 hrs by fluorescence assay; settings: human; in short: as §1
[8] = Antiangiogenic activity in HMVEC assessed as inhibition of endothelial cell migration after 4 hrs by stereomicroscopic analysis; assay type: functional, cell-based; settings: Homo sapiens
In short: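 HMVEC-d (EGM-2, used before passage 7) resuspended in EBM with 0.1% BSA, 20,000 cells on fibronectin-coated 8.0 μm-pore polycarbonate transwells; migration toward full (5%) serum media ± compound for 4 h. Non-migrated cells swabbed off, membranes fixed and Diff-Quick stained. Data normalized to untreated control; two independent experiments, n=3 each; IC50 from binding isotherm fit.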

Anthrax toxin receptor 2, sequence (P58335 34-489 R40C/C175A limits assumed): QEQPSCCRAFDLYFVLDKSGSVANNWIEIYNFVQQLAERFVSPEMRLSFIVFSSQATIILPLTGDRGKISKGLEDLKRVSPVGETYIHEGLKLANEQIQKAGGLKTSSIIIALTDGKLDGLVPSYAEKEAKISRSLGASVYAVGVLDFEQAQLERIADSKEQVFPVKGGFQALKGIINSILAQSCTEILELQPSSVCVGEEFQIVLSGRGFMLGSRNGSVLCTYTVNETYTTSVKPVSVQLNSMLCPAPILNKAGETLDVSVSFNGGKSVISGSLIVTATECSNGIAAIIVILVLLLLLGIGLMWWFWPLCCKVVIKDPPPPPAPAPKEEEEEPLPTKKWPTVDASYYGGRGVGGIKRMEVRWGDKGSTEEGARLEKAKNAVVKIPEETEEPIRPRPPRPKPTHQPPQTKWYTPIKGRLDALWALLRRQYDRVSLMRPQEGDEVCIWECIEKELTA

Row | Compound | IC50 (Anthrax toxin receptor 2) | other results
1 | O=C(O)/C=C/c1ccc(O)c(O)c1 [CAFFEIC ACID] | > 300 µM | 
2 | COc1cc(C(=O)O)ccc1O [VANILLIC ACID] | > 300 µM | 
3 | COc1cc(/C=C/C(=O)CC(=O)/C=C/c2ccc(O)c(OC)c2)ccc1O [CURCUMIN] | > 300 µM | 
4 | O=C(O)c1cc(O)c(O)c(O)c1 [GALLIC ACID] | > 300 µM | 
5 | O=C(O)c1ccc(O)c(O)c1 [PROTOCATECHUIC ACID] | > 300 µM | 
6 | Oc1cc(O)c2c(c1)O[C@H](c1cc(O)c(O)c(O)c1)[C@H](O)C2 [EPIGALLOCATECHIN] | > 300 µM | 
7 | O=C(O)CCc1ccc(O)c(O)c1 [DIHYDROCAFFEIC ACID] | > 300 µM | 
8 | Oc1cc(O)c2c(c1)O[C@H](c1ccc(O)c(O)c1)[C@H](O)C2 [(-)-EPICATECHIN] | > 300 µM | 
9 | O=C(OC[C@H]1O[C@@H](OC(=O)c2cc(O)c(O)c(O)c2)[C@H](OC(=O)c2cc(O)c(O)c(O)c2)[C@@H](OC(=O)c2cc(O)c(O)c(O)c2)[C@@H]1OC(=O)c1cc(O)c(O)c(O)c1)c1cc(O)c(O)c(O)c1 [PENTAGALLOYL GLUCOSE] | 0.3 µM | Cmax [1]: < 1000 nM; Activity (Mus musculus [2]): Non-toxic; Activity [3]: Non-toxic; Activity (Mus musculus [4]): Non-toxic; inhibition (Mus musculus [5]): Active; Activity (Mus musculus [6]): Non-toxic; Activity [7]: Non-toxic; IC50 [8]: 0.82 µM
10 | NCCc1ccc(O)c(O)c1 [DOPAMINE] | > 300 µM | 
11 | COC(=O)c1ccc(O)c(O)c1 [METHYL PROTOCATECHUATE] | > 300 µM | 
12 | O=c1c(O)c(-c2ccc(O)c(O)c2)oc2cc(O)cc(O)c12 [QUERCETIN] | > 300 µM | 
13 | CCCOC(=O)c1cc(O)c(O)c(O)c1 [PROPYL GALLATE] | > 300 µM | 
14 | O=C(OC[C@H]1O[C@@H](OC(=O)c2cc(O)c(O)c(OC(=O)c3cc(O)c(O)c(O)c3)c2)[C@H](OC(=O)c2cc(O)c(O)c(OC(=O)c3cc(O)c(O)c(O)c3)c2)[C@@H](OC(=O)c2cc(O)c(O)c(OC(=O)c3cc(O)c(O)c(O)c3)c2)[C@@H]1OC(=O)c1cc(O)c(O)c(OC(=O)c2cc(O)c(O)c(O)c2)c1)c1cc(O)c(O)c(OC(=O)c2cc(O)c(O)c(O)c2)c1 [TANNIC ACID] | > 300 µM | 
15 | COC(=O)c1cc(O)c(O)c(O)c1 [GALLIC ACID METHYL ESTER] | > 300 µM | 
16 | O=c1c(O)c(-c2cc(O)c(O)c(O)c2)oc2cc(O)cc(O)c12 [MYRICETIN] | > 300 µM | 
